Reference: ChEMBL document CHEMBL1157729, “Structure-activity relationship and mechanism of action studies of manzamine analogues for the control of neuroinflammation and cerebral infections” (J Med Chem, 2010)

What was measured:
Plasmodium berghei [1] = test: Antiplasmodial activity against Plasmodium berghei NK65 infected in Swiss Webster mice (Mus musculus) assessed as average parasitaemia at 10 mg/kg, perorally administered 1 day after infection for 3 days measured after 21 days post infection; format: functional; conditions: route oral
Plasmodium berghei [2] = test: Antiplasmodial activity against Plasmodium berghei NK65 infected in Swiss Webster mice (Mus musculus) assessed as average parasitaemia at 1.1 mg/kg, perorally administered 1 day after infection for 3 days measured after 14 days post infection; format: functional; conditions: route oral
Plasmodium berghei [3] = test: Antiplasmodial activity against Plasmodium berghei NK65 infected in Swiss Webster mice (Mus musculus) assessed as survivability at 3.3 mg/kg, perorally administered 1 day after infection for 3 days measured after 28 days post infection; format: functional; conditions: route oral
Summary of the method: (§1)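 Male Swiss Webster mice (18-20 g), at least 5 per group, inoculated i.p. with 2×10^7 P. berghei NK-65-parasitized red cells from a donor mouse. Oral dosing (100 μl, in SSV or 0.01 M HCl dilutions) from day one post-infection on a 3-day schedule (modified Peters test). Giemsa-stained tail-blood smears read from day 5 to day 28. Cure means no parasitemia through day 28.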

Plasmodium berghei [4] = test: Antiplasmodial activity against Plasmodium berghei NK65 infected in Swiss Webster mice (Mus musculus) assessed as average parasitaemia at 50 mg/kg, perorally administered as single dose measured after 5 days of inoculation; format: functional; conditions: NK65, 120 h, route oral
Summary of the method: (§2)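 Male Swiss Webster mice (18-20 g, ≥5/group) inoculated i.p. with 2×10^7 P. berghei NK-65 parasitized RBC, given a single oral dose (100 μl, SSV or dilute HCl vehicle); parasitemia by Giemsa-stained tail blood smears days 5–28; activity as % decrease versus untreated controls on day 5.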

Plasmodium berghei [5] = test: Antiplasmodial activity against Plasmodium berghei NK65 infected in Swiss Webster mice (Mus musculus) assessed as average parasitaemia at 5 mg/kg, perorally administered 1 day after infection for 3 days measured after 21 days post infection; format: functional; conditions: route oral
Plasmodium berghei [6] = test: Antiplasmodial activity against Plasmodium berghei NK65 infected in Swiss Webster mice (Mus musculus) assessed as parasitaemia cure at 5 mg/kg, perorally administered 1 day after infection for 3 days measured after 28 days post infection; format: functional; conditions: route oral
Plasmodium berghei [7] = test: Antiplasmodial activity against Plasmodium berghei NK65 infected in Swiss Webster mice (Mus musculus) assessed as average parasitaemia at 5 mg/kg, perorally administered 1 day after infection for 3 days measured after 10 days post infection; format: functional; conditions: route oral
Plasmodium berghei [8] = test: Antiplasmodial activity against Plasmodium berghei NK65 infected in Swiss Webster mice (Mus musculus) assessed as average parasitaemia at 100 mg/kg, perorally administered 1 day after infection measured after 5 days post infection; format: functional; conditions: route oral; summary of the method: as §2
Plasmodium berghei [9] = test: Antiplasmodial activity against Plasmodium berghei NK65 infected in Swiss Webster mice (Mus musculus) assessed as average parasitaemia at 10 mg/kg, perorally administered 1 day after infection for 3 days measured after 14 days post infection; format: functional; conditions: route oral
Plasmodium berghei [10] = test: Antiplasmodial activity against Plasmodium berghei NK65 infected in Swiss Webster mice (Mus musculus) assessed as inhibition of parasitaemia at 3.3 mg/kg, perorally administered 1 day after infection for 3 days measured after 5 days post infection; format: functional; conditions: route oral
Summary of the method: (§3)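 Male Swiss Webster mice (18-20 g, ≥5/group) inoculated i.p. with 2×10^7 P. berghei NK-65 parasitized RBC; oral dosing (100 μl, SSV or dilute HCl vehicle) once daily for 3 days from day 1; Giemsa-stained tail blood smears days 5–28; inhibition is % decrease versus untreated controls on day 5.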

Mus musculus [11] = test: Toxicity in Plasmodium berghei NK65 infected Swiss Webster mice (Mus musculus) assessed as weight loss at 300 mg/kg, perorally; format: organism-based; set-up: dose 300 mg/kg, route oral; conditions: in vivo, po
Summary of the method: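 P. berghei NK-65 infection in male Swiss Webster mice (18-20 g; 2×10^7 parasitized erythrocytes i.p.; ≥5 per group). A single oral dose of 100 μl, diluted in SSV or 0.01 M HCl, then observation for toxicity signs and body weight. Parasitemia read from Giemsa-stained tail smears from day 5 through day 28. Mice free of parasitemia through day 28 counted as cured.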

HeLa [12] = test: Cell cycle arrest in human HeLa cells assessed as decrease in G2/M phase accumulation at 5 uM after 24 hrs by FACS analysis; format: functional; set-up: scale not given: the % may be the effect or the level left
[13] = Antineuroinflammatory activity in LPS-stimulated rat neonatal microglia assessed as inhibition of PMA-induced superoxide anion production preincubated 15 mins prior to PMA challenge measured after 70 mins; format: functional, cell-based
Plasmodium berghei [14] = test: Antiplasmodial activity against Plasmodium berghei NK65 infected in Swiss Webster mice (Mus musculus) assessed as average parasitaemia at 200 mg/kg, perorally administered 1 day after infection measured after 28 days post infection; format: functional; conditions: Plasmodium berghei, NK65, route oral; summary of the method: as §2
Plasmodium berghei [15] = test: Antiplasmodial activity against Plasmodium berghei NK65 infected in Swiss Webster mice (Mus musculus) assessed as average parasitaemia at 200 mg/kg, perorally administered 1 day after infection measured after 7 days post infection; format: functional; conditions: route oral
Plasmodium berghei [16] = test: Antiplasmodial activity against Plasmodium berghei NK65 infected in Swiss Webster mice (Mus musculus) assessed as suppression of parasitaemia at 10 mg/kg, intraperitoneally administered 1 day after infection for 3 days measured after 5 days post infection relative to control; format: functional; conditions: Plasmodium berghei, NK65, ip, route intraperitoneal
Plasmodium berghei [17] = test: Antiplasmodial activity against Plasmodium berghei NK65 infected in Swiss Webster mice (Mus musculus) assessed as inhibition of parasitaemia at 200 mg/kg, perorally administered 1 day after infection measured after 5 days post infection; format: functional; conditions: Plasmodium berghei, NK65, route oral; summary of the method: as §2
Plasmodium berghei [18] = test: Antiplasmodial activity against Plasmodium berghei NK65 infected in Swiss Webster mice (Mus musculus) assessed as parasitaemia cure at 200 mg/kg, perorally administered 1 day after infection measured after 28 days post infection; format: functional; conditions: Plasmodium berghei, NK65, route oral
Summary of the method: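 Male Swiss Webster mice (18-20 g), at least 5 per group, were inoculated ip with 2×10^7 P. berghei NK-65-parasitized red cells from a donor mouse and given a single oral dose (100 μl). Stock was made in SSV or 0.1 M HCl and diluted in SSV or 0.01 M HCl. Parasitemia was read from Giemsa-stained tail blood smears from day 5 to day 28. Cure meant no parasitemia through day 28.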

Plasmodium berghei [19] = test: Antiplasmodial activity against Plasmodium berghei NK65 infected in Swiss Webster mice (Mus musculus) assessed as average parasitaemia at 3.3 mg/kg, perorally administered 1 day after infection for 3 days measured after 14 days post infection; format: functional; conditions: route oral; summary of the method: as §3
Plasmodium yoelii = test: Antiplasmodial activity against Plasmodium yoelii infected in perorally dosed mice (Mus musculus); format: functional; conditions: po
Plasmodium berghei [20] = test: Antiplasmodial activity against Plasmodium berghei NK65 infected in Swiss Webster mice (Mus musculus) at 3.3 mg/kg, po; format: functional; summary of the method: as §1
HeLa [21] = test: Cell cycle arrest in human HeLa cells assessed as increase in S phase accumulation at 5 uM after 24 hrs by FACS analysis; format: functional
Plasmodium berghei [22] = test: Antiplasmodial activity against Plasmodium berghei NK65 infected in Swiss Webster mice (Mus musculus) assessed as average parasitaemia at 1.1 mg/kg, perorally administered 1 day after infection for 3 days measured after 28 days post infection; format: functional; conditions: route oral; summary of the method: as §3
Plasmodium berghei [23] = test: Antiplasmodial activity against Plasmodium berghei NK65 infected in Swiss Webster mice (Mus musculus) assessed as average parasitaemia at 5 mg/kg, perorally administered 1 day after infection for 3 days measured after 7 days post infection; format: functional; conditions: route oral
Mus musculus [24] = test: Toxicity in Plasmodium berghei NK65 infected Swiss Webster mice (Mus musculus) assessed as weight loss at 10 mg/kg, intraperitoneally administered 1 day after infection measured after 3 days post infection; format: organism-based; set-up: dose 10 mg/kg, route intraperitoneal; conditions: in vivo, ip, 72 h

O[C@]12C=C(c3nccc4c3[nH]c3ccccc34)[C@@H]3CCN(CCCC/C=C\CC1)C[C@@]31C[C@@H]3/C=C\CCCCN3[C@H]12 [MANZAMINE A]
inhibition in vivo at 10 mg/kg (Plasmodium berghei [1]): 1.9% | inhibition in vivo at 1.1 mg/kg (Plasmodium berghei [2]): 21.7% | inhibition in vivo at 3.3 mg/kg (Plasmodium berghei [3]): 100% | inhibition in vivo at 50 mg/kg (Plasmodium berghei [4]): 0% | inhibition in vivo at 5 mg/kg (Plasmodium berghei [5]): 21.7% | inhibition in vivo at 5 mg/kg (Plasmodium berghei [6]): 0% | inhibition in vivo at 5 mg/kg (Plasmodium berghei [7]): 7.8% | inhibition in vivo at 100 mg/kg (Plasmodium berghei [8]): 0% | inhibition in vivo at 10 mg/kg (Plasmodium berghei [9]): 0.9% | inhibition in vivo at 3.3 mg/kg (Plasmodium berghei [10]): 88% | Activity (Mus musculus [11]): Non-toxic | Activity (HeLa [12]): 14.3% | IC50 [13]: 0.1 µM | inhibition in vivo at 200 mg/kg (Plasmodium berghei [14]): 0% | inhibition in vivo at 200 mg/kg (Plasmodium berghei [15]): 0% | inhibition in vivo at 10 mg/kg (Plasmodium berghei [16]): 100% | inhibition in vivo at 200 mg/kg (Plasmodium berghei [17]): 100% | inhibition in vivo at 200 mg/kg (Plasmodium berghei [18]): 100% | inhibition in vivo at 3.3 mg/kg (Plasmodium berghei [19]): 11.9% | ED50 (Plasmodium yoelii): 0.57 mg/kg | ED90 (Plasmodium yoelii): 1.7 mg/kg | inhibition in vivo at 3.3 mg/kg (Plasmodium berghei [20]): > 30% | Activity (HeLa [21]): 56.3% | inhibition in vivo at 1.1 mg/kg (Plasmodium berghei [22]): 58.6% | inhibition in vivo at 5 mg/kg (Plasmodium berghei [23]): 4.5% | Activity (Mus musculus [24]): Toxic
